The test system of series [1] is Staphylococcus epidermidis. Description: Antibacterial activity against Staphylococcus epidermidis clinical isolate CL-1 assessed as bacterial growth inhibition incubated for 16 hrs by CLSI based broth microdilution method. The format is functional. (In general: Dilution methods test growth across graded concentrations, often in twofold steps.)
In series [2] the test system is Streptococcus pneumoniae. Description: Antibacterial activity against Streptococcus pneumoniae 6303 assessed as bacterial growth inhibition incubated for 16 hrs by CLSI based broth microdilution method. Format: functional. In outline:
(§1)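 CLSI broth microdilution in LB: eleven 2-fold serial dilutions, 0.10–100 µM. DMSO vehicle/negative control diluted from 0.5% v/v. Wells seeded with ~10⁵ cells from log-phase culture (OD₆₀₀ 0.6–0.8), held 16 h at 37 °C. MIC taken as the lowest concentration preventing growth by OD₆₀₀ turbidity. Minimum three independent experiments.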

In series [3] the test system is Staphylococcus epidermidis. In words: Antibacterial activity against Staphylococcus epidermidis 12228 assessed as bacterial growth inhibition incubated for 16 hrs by CLSI based broth microdilution method. Format: functional. In outline:
as §1

A short description of series [4]: Hemolytic activity against red blood cells (unknown origin) at 200 uM. The format is toxicity, cell-based, Erythrocyte. The note with it: read-out: Activity.
The subject of series [5] is Enterococcus. Description: Antibacterial activity against vancomycin-resistant Enterococcus 700221 assessed as bacterial growth inhibition incubated for 16 hrs by CLSI based broth microdilution method. Format: functional. In outline: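 Growth scored by OD₆₀₀ turbidity after 16 h at 37 °C; MIC is the lowest concentration preventing growth. DMSO vehicle control up to 0.5% v/v. Three or more independent experiments.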

Series [6] concerns Staphylococcus aureus. In words: Antibacterial activity against methicillin-resistant Staphylococcus aureus BAA-44 assessed as bacterial growth inhibition incubated for 16 hrs by CLSI based broth microdilution method. Format: functional. In outline: (§2)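 Broth microdilution per CLSI in LB, eleven two-fold serial dilutions spanning 0.10 to 100 µM. Inoculum ~10⁵ cells/well from fresh log-phase culture (OD₆₀₀ 0.6–0.8). MIC taken as lowest concentration preventing growth after 16 h at 37 °C, read by OD₆₀₀ turbidity. DMSO vehicle control, top 0.5% v/v. At least three independent experiments.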

The test system of series [7] is Staphylococcus epidermidis. Description: Antibacterial activity against methicillin-resistant Staphylococcus epidermidis 35984 assessed as bacterial growth inhibition incubated for 16 hrs by CLSI based broth microdilution method. The format is functional. In outline: as §2
In series [8] the test system is Enterococcus faecalis. In words: Antibacterial activity against Enterococcus faecalis OG1RF assessed as bacterial growth inhibition incubated for 16 hrs by CLSI based broth microdilution method. The format is functional. The essentials:
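Broth microdilution per CLSI in brain-heart infusion: eleven 2-fold dilutions spanning 0.10–100 µM, with DMSO vehicle/negative control topping at 0.5% v/v. Inoculum ~10⁵ cells/well from log-phase culture (OD₆₀₀ 0.6–0.8). 37 °C, 16 h. MIC is the lowest concentration preventing growth, read as OD₆₀₀ turbidity. At least three independent experiments.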

In series [9] the test system is Staphylococcus aureus. Description: Antibacterial activity against Staphylococcus aureus clinical isolate 138 assessed as bacterial growth inhibition incubated for 16 hrs by CLSI based broth microdilution method. Format: functional.
Series [10] has as its system Staphylococcus aureus. Description: Antibacterial activity against Staphylococcus aureus clinical isolate 156 assessed as bacterial growth inhibition incubated for 16 hrs by CLSI based broth microdilution method. The format is functional.
Series [11] has as its system Staphylococcus aureus. In words: Antibacterial activity against methicillin-resistant Staphylococcus aureus clinical isolate 2 assessed as bacterial growth inhibition incubated for 16 hrs by CLSI based broth microdilution method. The format is functional.
Series [12] has as its system Staphylococcus aureus. In words: Antibacterial activity against methicillin-resistant Staphylococcus aureus clinical isolate 1 assessed as bacterial growth inhibition incubated for 16 hrs by CLSI based broth microdilution method. Format: functional.
For series [13], the system named is Staphylococcus aureus. Description: Antibacterial activity against Staphylococcus aureus clinical isolate 129 assessed as bacterial growth inhibition incubated for 16 hrs by CLSI based broth microdilution method. The format is functional.
For series [14], the system named is Staphylococcus aureus. Description: Antibacterial activity against Staphylococcus aureus clinical isolate 147 assessed as bacterial growth inhibition incubated for 16 hrs by CLSI based broth microdilution method. The format is functional.
Series [15] is described as follows: Cytotoxicity against HEK293 cells incubated for 48 hrs by MTT assay. Format: toxicity, cell-based. The note with it: human. The essentials: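 HEK-293 cells (10⁴/well) in DMEM with 10% FBS, penicillin/streptomycin, settled overnight at 37 °C, 5% CO₂. Medium replaced with compound at 0.10–100 µM (2-fold steps); DMSO as negative control. After 48 h at 37 °C, MTT (5 mg/mL stock) added for 3 h. Formazan dissolved in DMSO, OD read at 570 nm. Eight replicates per treatment.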
(Tetrazolium dyes change colour on reduction, which living cells bring about.)

The subject of series [16] is Staphylococcus aureus. Description: Antibacterial activity against methicillin-resistant Staphylococcus aureus BAA-1707 assessed as bacterial growth inhibition incubated for 16 hrs by CLSI based broth microdilution method. The format is functional. The essentials:
as §2

The nature of series [17]: Metal chelating activity assessed as formation of phenazine-iron complex measured for 1 to 60 mins by UV-vis spectroscopy. As to conditions: time 1-60 min. The essentials:
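Compound from a 10 mM DMSO stock diluted in DMSO in a cuvette, alone or with ammonium iron(II) sulfate hexahydrate (10 mM aqueous stock). Spectra of the compound-only cuvette and the iron-containing cuvette are compared by UV-vis spectrometry to judge phenazine–iron(II) complex formation.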

For series [18], the system named is Staphylococcus aureus. In words: Antibacterial activity against methicillin-resistant Staphylococcus aureus 1707 assessed as zone of inhibition at 10 mM incubated for 16 hrs by agar diffusion assay. Format: functional. In outline:
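Modified Kirby-Bauer disk diffusion. 100 µL MRSA 1707 inoculum (OD₆₀₀ 0.7, ~10⁸ CFU) spread on LB agar and left 30 min. 10 µL of 10 mM DMSO compound solution then pipetted onto the plate. Incubation 16 h at 37 °C; zone of inhibition area (cm²) measured. Three independent experiments.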

For series [19], the system named is Staphylococcus aureus. In words: Antibacterial activity against methicillin-resistant Staphylococcus aureus 1707 assessed as bacterial growth inhibition incubated for 16 hrs by CLSI based broth microdilution method. The format is functional. The essentials:
as §2

SMILES strings stand for the structures. Values after ≈ are worked out from the molar mass of the structure shown. Active and inactive are the calls of the source. The calls are words filed in the database; no cut-off is given here. Some results are limits rather than exact numbers.

Turning to `CN[C@H](CC(C)C)C(=O)N[C@H]1C(=O)N[C@@H](CC(N)=O)C(=O)N[C@H]2C(=O)N[C@H]3C(=O)N[C@H](C(=O)N[C@H](C(=O)O)c4cc(O)cc(O)c4-c4cc3ccc4O)[C@H](O)c3ccc(c(Cl)c3)Oc3cc2cc(c3O[C@@H]2O[C@H](CO)[C@@H](O)[C@H](O)[C@H]2O[C@H]2C[C@](C)(N)[C@H](O)[C@H](C)O2)Oc2ccc(cc2Cl)[C@H]1O` [VANCOMYCIN], the MIC in [1] was 0.59 µM (≈ 0.855 µg/mL); in series [2], 0.59 µM (≈ 0.855 µg/mL); in series [3], 1.56 µM (≈ 2.26 µg/mL); in series [5], > 100 µM; in series [6], 0.3 µM (≈ 0.435 µg/mL); in [7] it was 0.59 µM (≈ 0.855 µg/mL). Further, the MIC in series [8] was 1.56 µM (≈ 2.26 µg/mL). In series [4], the hemolysis at 200 µM was < 1%.

As for `CC[C@H]1OC(=O)[C@H](C)[C@@H](O[C@H]2C[C@@](C)(OC)[C@@H](O)[C@H](C)O2)[C@H](C)[C@@H](O[C@@H]2O[C@H](C)C[C@H](N(C)C)[C@H]2O)[C@](C)(O)C[C@@H](C)C(=O)[C@H](C)[C@@H](O)[C@]1(C)O` [ERYTHROMYCIN], the minimum inhibitory concentration (MIC) in series [1] is > 100 µM; in series [9], > 100 µM; in [10], > 100 µM; in series [11] it was 18.8 µM (≈ 13.8 µg/mL); in [12] it was 100 µM (≈ 73.4 µg/mL); in series [13], > 100 µM. Also, the MIC in series [14] was 37.5 µM (≈ 27.5 µg/mL).

Take `NC[C@H]1O[C@H](O[C@H]2[C@H](O)[C@@H](O[C@H]3O[C@H](CO)[C@@H](O)[C@H](N)[C@H]3O)[C@H](N)C[C@@H]2N)[C@H](N)C[C@@H]1O` [TOBRAMYCIN]: the MIC was 1.56 µM (≈ 0.729 µg/mL) in series [1]; 12.5 µM (≈ 5.84 µg/mL) in series [9]; 12.5 µM (≈ 5.84 µg/mL) in [10]; 6.25 µM (≈ 2.92 µg/mL) in series [11]; 6.25 µM (≈ 2.92 µg/mL) in series [12]; > 100 µM in series [13]. Moreover, the MIC in series [14] was 6.25 µM (≈ 2.92 µg/mL).

As for `O=S(=O)(Cc1ccccc1)Oc1c(Br)cc(Br)c2nc3c(C(F)(F)F)cc(C(F)(F)F)cc3nc12`, in series [15], the CC50 at 48 h is 3.6 µM. In addition, the MIC in series [2] was 0.2 µM (≈ 0.129 µg/mL); in [3] it was 0.15 µM (≈ 0.0966 µg/mL); in series [16], > 100 µM; in series [5] it was 0.78 µM (≈ 0.502 µg/mL); in series [6], 18.8 µM (≈ 12.1 µg/mL); in series [7], 1.56 µM (≈ 1 µg/mL). Further, the minimal inhibitory concentration (MIC) in series [19] is > 100 µM; in series [8], 0.39 µM (≈ 0.251 µg/mL). For the same compound, the result in series [17] was inactive. Further, the “diameter of the inhibition zone (DIZ)” value in [18] is reported as 1.07 cm2.

`O=[N+]([O-])c1ccc(CS(=O)(=O)Oc2c(Br)cc(Br)c3nc4c(C(F)(F)F)cc(C(F)(F)F)cc4nc23)cc1` had a cytotoxic concentration (CC50) at 48 h in series [15] of 2.9 µM. The MIC amounted to 0.2 µM (≈ 0.138 µg/mL) in series [2]; 0.15 µM (≈ 0.103 µg/mL) in [3]; 1.56 µM (≈ 1.08 µg/mL) in series [16]; 1.56 µM (≈ 1.08 µg/mL) in series [5]; 4.69 µM (≈ 3.23 µg/mL) in [6]; 0.78 µM (≈ 0.538 µg/mL) in [7]. Also, the MIC was 1.56 µM (≈ 1.08 µg/mL) in [19] and 0.78 µM (≈ 0.538 µg/mL) in series [8]. Also, in series [4], the hemolysis at 200 µM was 10.4%. In addition, the result in series [17] was inactive. Further, the “diameter of the inhibition zone (DIZ)” value in series [18] is listed as 2.57 cm2.

With `O=S(=O)(Cc1ccccc1)Oc1c(Br)cc(Br)c2nc3cc(Cl)ccc3nc12`, the CC50 at 48 h in [15] turned out to be 30.3 µM. The MIC in series [2] is 1.56 µM (≈ 0.847 µg/mL); in [3], 3.13 µM (≈ 1.7 µg/mL); in series [16], 2.35 µM (≈ 1.28 µg/mL); in series [5], > 100 µM; in series [19], 3.13 µM (≈ 1.7 µg/mL); in [8], > 100 µM. Besides, the outcome in series [17] was inactive. Moreover, the “diameter of the inhibition zone (DIZ)” value in series [18] came out at 0 cm2.

As usually defined, the MIC is the least concentration at which growth counts as inhibited. For orientation: CC50 means the concentration at which the toxic effect on the cells reaches its halfway point.

For the origin of these results see ChEMBL document CHEMBL5329167, “Design, synthesis and evaluation of halogenated phenazine antibacterial prodrugs targeting nitroreductase enzymes for activation” (RSC Med Chem, 2023).
